Sampled rows, rich in hits. Any-hit rate of the full collection: about 4%.
TAAR1 ag: human TAAR1 agonists, primary screen, Fluo-8 calcium fluorescence, CHO RD-HGA16 cells | 0.99% of 360,000 active | activation, % at 3 µM | Trace amine-associated receptor 1 (Homo sapiens), Q96RJ0 | vehicle wells 0%, saturating PEA agonist 100%;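 active = activation above the mean activation of all test compounds in the run plus 3 SD, cut at about 38% in these data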
Target sequence (Q96RJ0 whole entry, looked up): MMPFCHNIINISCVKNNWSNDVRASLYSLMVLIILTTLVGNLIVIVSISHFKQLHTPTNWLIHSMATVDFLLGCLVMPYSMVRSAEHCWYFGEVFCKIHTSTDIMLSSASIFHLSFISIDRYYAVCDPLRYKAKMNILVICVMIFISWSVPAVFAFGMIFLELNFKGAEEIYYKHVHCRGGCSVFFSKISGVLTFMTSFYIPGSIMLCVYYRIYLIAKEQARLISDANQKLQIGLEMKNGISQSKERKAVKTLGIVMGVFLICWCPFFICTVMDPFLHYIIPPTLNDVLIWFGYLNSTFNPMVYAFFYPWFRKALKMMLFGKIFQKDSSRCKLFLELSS
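System: CHO-derived RD-HGA16 cells with stable Gα16 and human TAAR1. Times: 17-24 h plating, Fluo-8 75 min 37 °C, 30 min RT. Measured by: calcium-sensitive Fluo-8 signal, excitation 470-495, emission 515-575 nm. Read-out basis: % activation relative to PEA EC100 response. Control set: DMSO and PEA EC100. Repeats: no replicates (n 1).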
DAGLB inh: DAGLB lipase inhibitors, primary screen, biochemical, fluorescence, HTS; Diacylglycerol lipase-beta (Homo sapiens), Q8NCG7; HEK293T DAGLB membrane lysate, EnzChek fluorogenic substrate; inhibition, % at 5.17 µM; 0.059% of 340,000 active; AID 504411, 2011; in the data active = inhibition above about 34%;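 note: 0% = enzyme with vehicle and 100% = wells lacking enzyme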
TAAR1 antagonist: human TAAR1 antagonists, primary screen, Fluo-8 calcium fluorescence, CHO RD-HGA16 cells | antagonist | inhibition, % at 3 µM | 1.5% of 360,000 active | AID 624466, 2012;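 active = inhibition above a per-plate cutoff, the mean inhibition of test compounds on that plate plus 3 SD, cut at about 49% in these data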;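 note: 0% = DMSO plus EC80 beta-PEA response and 100% = DMSO alone without agonist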
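Test system – hTAAR1-expressing CHO RD-HGA16 cells, Gα16-coupled · Also added – β-PEA at EC80 concentration, post-compound challenge · Compound – 3 µM, single point · Incubation – dye loading 75 min at 37 °C, then 30 min room temperature · Measured by – Fluo-8 intracellular calcium dye fluorescence, real-time kinetic reads · Benchmarks – vehicle and agonist controls · Replicates – singlicate, one well per test compound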
GPR7 antagonist: GPR7 receptor antagonists, primary screen, cell-based, fluorescence, single concentration; Neuropeptides B/W receptor type 1 (Homo sapiens), P48145; GPR7-expressing cells, fluorescence antagonist assay; inhibition, % at 4.4 µM; 1.1% of 290,000 active; AID 1861, 2009; in the data active = inhibition above about 16%, passing the limit was not always enough;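 note: cells stimulated with the agonist NPW; 0% = agonist with vehicle and 100% = vehicle without agonist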
Target sequence (P48145 whole entry, looked up): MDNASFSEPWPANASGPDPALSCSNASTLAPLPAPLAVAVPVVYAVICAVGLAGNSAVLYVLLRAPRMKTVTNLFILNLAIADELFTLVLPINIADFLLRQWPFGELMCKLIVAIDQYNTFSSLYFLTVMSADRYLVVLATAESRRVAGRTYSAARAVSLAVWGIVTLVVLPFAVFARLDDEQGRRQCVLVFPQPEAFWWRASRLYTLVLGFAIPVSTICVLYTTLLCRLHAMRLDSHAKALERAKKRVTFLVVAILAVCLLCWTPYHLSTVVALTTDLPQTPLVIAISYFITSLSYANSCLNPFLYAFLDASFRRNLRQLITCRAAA
MPTP block: mitochondrial permeability transition pore inhibitors, primary screen, biochemical, isolated mouse mitochondria, absorbance | Ca2+ swelling absorbance, 30 min | inhibition, % at 10 µM | 1.4% of 360,000 active | AID 602449, 2012;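 active = inhibition of 50% or more, scaled per plate between neutral and stimulator controls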;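 note: 0% = DMSO wells given calcium and 100% = 1 mM EGTA wells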
TAAR1 nonsel count: nonselective antagonists in TAAR1 counter-screen cells, counter-screen for hTAAR1 antagonist project, cell-based, fluorescence, calcium; shares compounds with TAAR1 antagonist; counterscreen cell line, antagonist mode; inhibition, % at 3 µM; 77% of 2,400 active; in the data active = inhibition above about 22%;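 note: CHO-Ga16 host cells stimulated with ATP at an EC80 level; 0% = agonist EC80 plus vehicle and 100% = vehicle without agonist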
TAAR1 ant conf: human TAAR1 antagonists, retest of hits, confirmation, cell-based, fluorescence. AID 651785, 2012. inhibition, % at 3 µM. TAAR1-expressing cells, fluorescence antagonist read-out. shares compounds with TAAR1 antagonist. 40% of 2,400 active; in the data active = inhibition above about 49%;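 note: CHO-Ga16 host cells challenged with agonist PEA near its EC80; 0% = agonist at EC80 plus vehicle and 100% = vehicle with no agonist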
Ga16 nonsel ag: calcium activation in Ga16-expressing cells, counter-screen for TAAR1 antagonist project, cell-based, fluorescence; 18% of 2,400 active; shares compounds with TAAR1 antagonist; activation, % at 3 µM; agonist counterscreen; in the data active = activation above about 12%;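 note: 0% = vehicle wells and 100% = saturating stimulus response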
TAAR1 ag count: TAAR1 activation by candidate antagonists – cell-based, fluorescence, counter-screen for TAAR1 antagonist project; shares compounds with TAAR1 antagonist; hTAAR1 cell line, agonist mode; activation, % at 3 µM; 2% of 2,400 active; AID 651955, 2012; in the data active = activation above about 37%;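 note: CHO cells stably expressing TAAR1 with calcium dye readout; 0% = DMSO vehicle and 100% = full agonist response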
Starred values were filed as active, the others as inactive; / = no result shown.

SMILES | TAAR1 ag | DAGLB inh | TAAR1 antagonist | GPR7 antagonist | MPTP block | TAAR1 nonsel count | TAAR1 ant conf | Ga16 nonsel ag | TAAR1 ag count
O=C(N[C@H](c1cccc(Br)c1)[C@@H]1CCCC=C1c1ccccc1)C(F)(F)F | 0 | / | 12 | / | / | / | / | / | /
CC1CCC(C(C)C)C(OC(=O)CSc2nccc(=O)[nH]2)C1 (centres undefined) | 10 | 4 | 13 | -8 | 0 | / | / | / | /
COc1ccc(NC(=O)c2ccc(C#N)cc2)cc1NS(=O)(=O)c1ccc(F)cc1 | 0 | -2 | 70* | -3 | 0 | 5 | 8 | 5 | 5
COc1ccc(CNC(=O)CN(Cc2ccccc2)S(=O)(=O)c2ccc(Cl)cc2)cc1 | 16 | -9 | 63* | -14 | 2 | 42* | 65* | 12* | 14
CCOC(=O)C1=C(COC(=O)/C=C/c2ccccc2)NC(=O)NC1C (centres undefined) | 19 | -3 | 63* | / | -2 | 25* | 46 | 10 | 11
COCCn1ccc2c(OCC(=O)Nc3ccccc3OC)cccc2c1=O | 8 | -2 | 58* | / | 0 | 27* | 41 | 8 | 5
CCc1cc2c(nc1CC)CCCN2S(=O)(=O)c1c(C)noc1C | 0 | / | -21 | / | / | / | / | / | /
Cc1c(Cl)cccc1NC(=O)COC(=O)c1c2c(nc3ccccc13)CCN(Cc1ccccc1)C2 | 15 | -4 | 47 | -13 | 14 | / | / | / | /
Cc1c(C(=O)NCc2c(F)cc(F)cc2F)oc2ccc(S(=O)(=O)N3CCOCC3)cc12 | 19 | -1 | 68* | 0 | 0 | 24* | 47 | 11 | 17
COc1ccc(C(=O)C[n+]2cccc(C)c2C)cc1[N+](=O)[O-] | 0 | 1 | -2 | -7 | -1 | / | / | / | /
Cc1ccc(S(=O)(=O)N2CCCCC2)cc1C(=O)NCCc1ccccc1 | -2 | -1 | 2 | -11 | 0 | / | / | / | /
O=C(NC1CCCCC1)C(c1ccncc1)n1c(=O)c(-c2cc3ccccc3[nH]2)nc2ccccc21 (centres undefined) | 1 | / | 15 | / | 2 | / | / | / | /
Cc1ccc(OCC(=O)Nc2ccncc2)cc1C | 5 | 3 | -4 | / | 14 | / | / | / | /
COc1ccccc1-c1cc(NC(C)=O)c2ncc(-c3cccc(C(F)(F)F)c3)n2c1 | 1 | / | 59* | / | 2 | 32* | 51* | 6 | 20
C=CC[C@@H](CC(=O)N(CCO)Cc1ccccc1)C(=O)N[C@@H](COC(=O)[C@@H](CC=C)Cc1ccc(F)cc1)Cc1c[nH]c2ccccc12 | 7 | 1 | 17 | / | 1 | / | / | / | /
CCCCn1c(NC(C)=O)c(C#N)c2nc3ccccc3nc21 | 17 | 2 | 2 | 6 | 6 | / | / | / | /
COC(=O)c1cc(NC(=O)COC(=O)C2COc3ccccc3O2)cc(C(=O)OC)c1 (centres undefined) | 9 | -2 | 72* | / | 0 | 26* | 42 | 8 | 4
COc1ccc(Nc2nc(N)nc(CN3CCC(C)CC3)n2)cc1 | 0 | 1 | -27 | -15 | -2 | / | / | / | /
Cc1ccccc1OCC(=O)Nc1ccccc1C(=O)NC1CC1 | 10 | 1 | 57* | / | 1 | 24* | 40 | 6 | 2
Cc1ccc(CNC(=O)c2ccccc2SCC(=O)NCC2CCCCC2)cc1 | 12 | -6 | 63* | -1 | 2 | 26* | 45 | 9 | 7
CCCCn1c(/N=C/c2ccc3c(c2)OCO3)nc2ccccc21 | 7 | 3 | 3 | 5 | -1 | / | / | / | /
COc1cccc(CN2CCC(C)(Oc3cccc(Cl)c3)C2)c1OC (centres undefined) | 5 | / | -3 | / | 0 | / | / | / | /
Cc1cccc(NC(=O)c2cc(-c3ccco3)nc3ccccc23)n1 | 18 | 2 | 55* | -1 | -6 | 27* | 50* | 7 | 5
CC(C)[C@H](NC(=O)c1ccccc1)C(=O)OCc1nc2scc(-c3ccccc3)c2c(=O)[nH]1 | 13 | 2 | 73* | -6 | 18 | 36* | 55* | 11 | 14
CC(=O)c1ccc(N2CCN(C(=O)CCCn3c(=O)[nH]c4ccc(Br)cc4c3=O)CC2)cc1 | 8 | 2 | 67* | -3 | 8 | 37* | 54* | 11 | 6
SMILES | TAAR1 ag | DAGLB inh | TAAR1 antagonist | GPR7 antagonist | MPTP block | TAAR1 nonsel count | TAAR1 ant conf | Ga16 nonsel ag | TAAR1 ag count
COc1cc(/C=N/NC(=O)c2cc(-c3c(C)nn(-c4ccccc4)c3C)n[nH]2)ccc1O | 7 | -5 | 54* | -22 | 0 | 27* | 41 | 6 | 6
COc1cc2c(c(OC)c1OC)[C@@]1(c3ccccc3)CCCC[C@H]1[C@@H]2NC(=O)C(F)(F)F | 11 | / | -42 | / | / | / | / | / | /
Cc1ccc2nc(-c3ccc(CN4CCC(c5nc6ccccc6[nH]5)CC4)cc3)c(-c3ccccc3)nc2c1 | 32 | / | 73* | / | / | 46* | 60* | 15* | 21
O=C1CC(c2ccc(O)c(O)c2)Oc2c1ccc(O)c2O (centres undefined) | 1 | -4 | -32 | / | -1 | / | / | / | /
CCO[C@H]1OC(C(=O)Nc2ccccc2)=C[C@@H](c2coc3ccccc3c2=O)[C@@H]1CCCO | 13 | 1 | 22 | -11 | -3 | / | / | / | /
CCOC(=O)C1=C(C)NC(C)=C(C(=O)OCC)C1C(=O)OCC(=O)NC(C)C | 16 | 3 | 60* | -11 | -2 | 23* | 45 | 8 | 9
CCN(CC)S(=O)(=O)c1ccc(N2CCOCC2)c(NC(=O)c2c3c(nc4ccccc24)CCC3)c1 | 13 | 0 | 56* | -10 | 0 | 18 | 36 | 7 | 7
N#CC(C#N)=C1C=CC=CN1/C(=C\c1ccccc1Cl)C(=O)c1ccccc1 | 8 | 3 | 56* | -12 | 0 | 49* | 59* | 6 | 2
COC(=O)CCN(Cc1cccc(OC)c1OC)S(=O)(=O)c1ccccc1Br | 0 | / | -17 | / | / | / | / | / | /
CCN(CCn1cccn1)C(=O)CC1C(=O)NCCN1CC1CCCCC1 (centres undefined) | 3 | 1 | 27 | -1 | -2 | / | / | / | /
O=C(Nc1cc(Cl)ccc1Cl)c1ccc(OC(=O)c2ccco2)cc1 | 11 | 3 | 85* | -7 | 3 | 25* | 37 | 3 | 4
